Screening data deposited in PubChem BioAssay by several laboratories.
Only some compounds are listed: those with a hit (about 2.4% of all), similar ones and a draw of the others.
PAD4 FP inh = inhibitors of human PAD4; recombinant PAD4, RCA probe fluorescence polarization; inhibition, % at 6.36 µM; 330,000 compounds, 0.41% hits;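 active = percent inhibition above a cutoff equal to the mean of all tested compounds plus 3 SD, cut at about 15% in these data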;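 note: 0% = PAD4 with RCA probe and DMSO and 100% = probe without PAD4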
Apaf-1 inh = blocks human Apaf-1 apoptosome activity. inhibition, % at 20 µM. reconstituted apoptosome caspase-3 activity, DEVD-Rh110 fluorescence. 330,000 compounds, 0.71% hits; active = inhibition of at least 40% at 20 µM;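 note: plate controls were DMSO wells for no effect and DEVD-CHO caspase inhibitor wells for full effect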
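Assay system: Apoptosome proteins | Medium: pH 7.5 Hepes buffer with CHAPS, BSA, DTT | Also added: Cytochrome c and DEVD-Rh110 substrate | Times: 30 min plus 50 min, RT | Detection: Rhodamine 110 fluorescence at Ex 480/Em 540 nm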
SIAE inh = inhibitors of human sialic acid acetylesterase SIAE; SIAE FP-Rh probe binding, fluorescence polarization; inhibition, % at 9.66 µM; 370,000 compounds, 0.69% hits; AID 1053197;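 active = inhibition above a cutoff: mean of compounds within the control limits plus 3 SD of those, cut at about 17% in these data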;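 note: 0% = plate median of compound wells and 100% = probe without SIAE protein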
TCR-CD3 inh = inhibitors of human TCR-CD3 interaction; 360,000 compounds, 0.37% hits; inhibition, % at 9.4 µM; TAMRA-labeled TCR probe fluorescence, biochemical; in the data active = inhibition above about 19%;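 note: recombinant mutant TCR 2C K166C tagged with TAMRA read by polarization; 0% = receptor in buffer alone and 100% = receptor with positive control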
GSTO1 inh = blocks human GSTO1 in RBBP9 counter-screen; inhibition, % at 5.96 µM; recombinant GSTO1, activity-based probe fluorescence polarization; AID 1974; 300,000 compounds, 1.1% hits; P78417;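 active = inhibition above the campaign mean inhibition plus 3 SD, cut at about 35% in these data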;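 note: 0% = GSTO1-1 with DMSO and 100% = wells lacking GSTO1-1 enzyme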
Target sequence (P78417 whole entry, looked up): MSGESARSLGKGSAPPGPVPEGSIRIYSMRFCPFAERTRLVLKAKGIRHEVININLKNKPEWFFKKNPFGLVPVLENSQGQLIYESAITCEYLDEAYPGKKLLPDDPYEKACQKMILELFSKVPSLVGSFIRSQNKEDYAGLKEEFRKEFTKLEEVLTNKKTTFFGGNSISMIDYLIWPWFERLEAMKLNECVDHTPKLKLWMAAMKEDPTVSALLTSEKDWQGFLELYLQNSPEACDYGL
TDP2 inh = blocks human TDP2 phosphodiesterase activity | inhibition, % at 12.8 µM | recombinant TDP2, T5PNP hydrolysis, p-nitrophenol absorbance 415 nm | 370,000 compounds, 0.34% hits;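 active = inhibition above the mean of all tested compounds plus 3 SD, set per campaign, cut at about 25% in these data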;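 note: 0% = DMSO with enzyme and 100% = buffer with substrate but no TDP2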
Target sequence (O95551 whole entry, looked up): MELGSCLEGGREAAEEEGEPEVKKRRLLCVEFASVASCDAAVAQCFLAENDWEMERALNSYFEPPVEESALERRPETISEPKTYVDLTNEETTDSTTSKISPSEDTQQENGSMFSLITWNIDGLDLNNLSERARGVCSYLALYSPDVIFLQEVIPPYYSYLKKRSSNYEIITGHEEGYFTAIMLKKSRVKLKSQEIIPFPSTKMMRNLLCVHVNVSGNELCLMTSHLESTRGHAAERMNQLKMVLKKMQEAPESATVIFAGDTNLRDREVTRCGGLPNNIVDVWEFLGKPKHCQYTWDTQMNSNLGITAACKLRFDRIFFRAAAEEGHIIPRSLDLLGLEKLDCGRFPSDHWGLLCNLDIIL
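test system = human TDP2 enzyme | input = TDP2 enzyme at 120 nM final | medium = 50 mM Tris-HCl pH 7.5 with Mg2+, KCl, DTT, BSA | also added = T5PNP substrate, 5 mM | times = 2 h at 37 °C | technique = epi absorbance | benchmarks = high control without enzyme, low control DMSO plus TDP2 | replication = each compound tested once, singlicate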
SIAE inh conf = confirmation of human SIAE inhibitors; shares compounds with SIAE inh; inhibition, % at 9.66 µM; SIAE FP-Rh activity-based probe, fluorescence polarization; 2,300 compounds, 13% hits;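 active = mean inhibition of the replicates above the hit cutoff set in the primary screen, cut at about 17% in these data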;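 note: 0% = SIAE with DMSO and probe and 100% = probe without SIAE; inhibitors lower polarization as more probe stays unbound to SIAE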
An asterisk follows results filed as active; · = no result given.

SMILES	PAD4 FP inh	Apaf-1 inh	SIAE inh	TCR-CD3 inh	GSTO1 inh	TDP2 inh	SIAE inh conf
Cc1ccc(O)c(Nc2c3ccccc3nc3ccccc23)c1	-10	2	37*	3	2	-14	-7
COc1ccc(/C=N/n2c(-c3ccccc3)n[nH]c2=S)cc1	0	-3	22*	4	5	1	0
C=CCn1c(SCC(=O)c2ccc(O)c(O)c2)nnc1-c1cccc(Cl)c1	0	-2	3	9	·	-1	·
O=[N+]([O-])c1ccc(-c2ccc(/C=N/O)o2)cc1	-2	0	25*	-8	6	-6	2
CC1CC(C)(C)CC2(C1)NC(=O)N(CC(=O)N(C)Cc1nc3ccccc3c(=O)[nH]1)C2=O (stereo not given)	-1	6	19*	9	·	4	-3
Cn1nnc2c[n+](CC(=O)c3ccc4ccccc4c3)cc(Br)c21	3	10	1	1	-1	10	·
CCOC(=O)C1CCN(c2ncnc3c2oc2ccc(Cl)cc23)CC1	-2	16	-3	1	-5	3	·
CCN(CCn1cccn1)C(=O)c1cc(COc2c(F)cccc2F)on1	1	-8	46*	-5	-5	0	1
Cc1cc(C)n2nc(SCc3ncc(-c4ccccc4)o3)nc2n1	-3	14	-3	1	-1	-7	·
COc1cc(CNC(=O)Nc2nc(C(N)Cc3ccc(Cl)cc3)cs2)cc(OC)c1OC (stereo not given)	·	·	-5	-9	·	-3	·
CCOC(=O)O[C@]1(C(=O)OCCl)CC[C@H]2[C@@H]3CCC4=CC(=O)C=C[C@]4(C)[C@H]3[C@@H](O)C[C@@]21C	-6	-10	·	·	6	·	·
O=C(COC(=O)c1cccc(S(=O)(=O)N2CCc3ccccc32)c1)NCc1ccco1	-7	7	-4	3	-4	16	·
O=C(Nc1cccc(/C=C/c2ccccn2)c1)c1ccc(-n2cncn2)c([N+](=O)[O-])c1	-2	15	19*	-2	-11	9	-17
C(=N\n1cnnc1)/c1ccc2c(c1)OCO2	-3	-8	-1	1	-3	-10	·
Nc1ccccc1NC1=CC(=O)CC(c2ccco2)C1 (stereo not given)	-1	-2	19*	-2	0	-3	3
c1cc(CNc2ccc3c(c2)OCO3)ccn1	8	21	19*	17	9	4	4
O=C1CCCC(O)=C1N=Nc1cccc(C(=O)O)c1	-13	4	21*	0	11	-9	5
CSc1ccccc1OCc1cc(C(=O)N2CCN(c3ccccc3)CC2C)no1 (stereo not given)	0	25	2	-3	-1	1	·
COc1ccc(-n2sc3ccccc3c2=O)cc1	·	·	12	-2	·	5	·
COc1ccc(-n2c(SCC(=O)Nc3cc(C)on3)nc3c([nH]c4ccccc43)c2=O)cc1	1	18	-1	5	3	-3	·
Cc1cc(NCCO)nc(-n2nc(C)cc2C)n1	-2	-6	-1	-2	5	2	·
CCc1ccc2c(c1)C(=O)C(=O)N2CCS(=O)(=O)c1ccccc1	-1	1	2	-1	6	-5	·
CCOC(=O)NC(=O)/C(C#N)=N\Nc1cccc(Cl)c1	4	-10	2	-2	-2	-15	·
C[N+]1(CCCCCCC(=O)/C=N/O)CCCCCC1	-4	3	19*	-2	4	2	3
CN(Cc1cccc(F)c1)C(=O)c1cccc(S(=O)(=O)N2CCN(Cc3ccccc3)CC2)c1	-2	13	0	0	-3	-6	·
SMILES	PAD4 FP inh	Apaf-1 inh	SIAE inh	TCR-CD3 inh	GSTO1 inh	TDP2 inh	SIAE inh conf
Cc1nn(C)c(Cl)c1CN1CCC(CO)(CCOc2ccccc2)CC1	-2	-4	17*	10	1	-2	0
Cc1ccc(-n2c(C)nn(Cc3ccc([N+](=O)[O-])cc3)c2=O)cc1	3	-2	0	5	3	-21	·
COc1ccc(CCC(=O)N2CCCC(Nc3ccc(C)c(C)c3)C2)cc1OC (stereo not given)	-2	7	17*	-2	5	-11	5
COc1ccc(-c2csc3ncnc(N4CCN(S(=O)(=O)c5ccc(C)c(C)c5)CC4)c23)cc1	-4	18	18*	-5	-13	11	-2
Nc1ccc2nc(CCc3ccccc3)[nH]c2c1	-3	1	2	0	3	7	·
COc1cccc(CN(C)C(=O)c2cc(S(=O)(=O)N3CCCC3)ccc2C)c1OC	1	7	5	2	·	9	·
COc1cccc(OCC(O)CN2CCN(c3ccc(Cl)cc3)CC2)c1 (stereo not given)	-2	8	19*	1	-8	-5	0
Nc1nonc1N/N=C/c1c(O)ccc2ccccc12	1	23	18*	16	-21	-9	-22
O=C1OC(c2ccccc2)=NC12CC2c1ccc(Cl)cc1 (stereo not given)	-1	3	23*	-2	15	-13	70*
CCN(CC)c1ccc(NC(=O)c2cc3c(OC)cccc3[nH]2)cc1	-2	15	25*	-2	-1	-8	12
COc1ccccc1CN1C(=O)CCC1(C)C(=O)NCc1cccnc1 (stereo not given)	2	-8	0	5	0	3	·
O=C(c1cc2ccccc2oc1=O)N(c1ccccc1)C1C=CS(=O)(=O)C1 (stereo not given)	-3	-10	13	0	-2	7	·
O=C(NNc1nc2c(F)cccc2s1)c1cc(=O)c2ccccc2o1	-5	24	18*	8	3	-6	-4
CC(C)C[C@H](NC(=O)OC(C)(C)C)c1nnc(SCc2ccccc2)o1	7	20	11	4	14	9	·
COc1ccccc1C1=NOC(Cn2c(NCC3CCCO3)nc3c2c(=O)n(C)c(=O)n3C)C1 (stereo not given)	0	-3	17*	3	-3	15	0
CCCc1cc(=O)oc2cc(C)cc(OCC(=O)NCc3cccnc3)c12	-4	-3	18*	2	0	-4	1
Cc1ccc(Nc2nnc(SCC(=O)Nc3ccccc3[N+](=O)[O-])s2)cc1	6	13	25*	1	2	12	0
O=C(NC(=S)NNC(=O)c1ccccc1F)c1cccnc1	0	-22	-1	18	28	1	·
Cc1cccc(NS(=O)(=O)c2cccc(C(=O)NCc3ccccc3CN3CCOCC3)c2)c1	-1	9	-8	5	·	11	·
O=C(C1=C(O)C(=O)N(c2ncccn2)C1c1ccc(F)cc1)c1ccco1 (stereo not given)	7	-21	4	-2	-6	5	·
OC(c1ccccc1)(c1ccccc1)C1CCN(CCCOc2ccncc2)CC1	·	·	22*	-3	·	1	-1
